Data on twelve molecules can be found in ChEMBL document CHEMBL1153436, “2-Pyridyl P1'-substituted symmetry-based human immunodeficiency virus protease inhibitors (A-792611 and A-790742) with potential for convenient dosing and reduced side effects” (J Med Chem, 2009).

As usually defined, the EC50 is the midpoint of the concentration-response curve.

In assay [1] the test system is Human immunodeficiency virus 1. The experiment in a line: Antiviral activity against wild-type HIV1 pNL4-3 infected in human MT4 cells after 5 days by MTT assay in presence of 50% human serum. It is filed as functional, organism-based. The settings on record: Human immunodeficiency virus 1, MT4, 120 h. A general note: Tetrazolium dyes change colour on reduction, which living cells bring about.

The subject of assay [2] is Human immunodeficiency virus 1. The experiment in a line: Antiviral activity against wild-type HIV1 pNL4-3 infected in human MT4 cells after 5 days by MTT assay. It counts as functional, organism-based. The settings on record: Human immunodeficiency virus 1, MT4, 120 h.
Assay [3] deals with Human immunodeficiency virus 1. As to the kind of experiment: Antiviral activity against HIV1 bearing protease gene with A17 mutation infected in human MT4 cells after 5 days by MTT assay. It is filed as functional, organism-based. Particulars: Human immunodeficiency virus 1, MT4, 120 h. In a few lines: (§1)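 HIV-1 A17 mutant clone carrying protease mutations L10F, V32I, M46I, I47V, Q58E and I84V, generated by in vitro serial passage under LPV/RTV. EC50 was determined in MT-4 cells. Wild-type reference strain was HIV-1 pNL4-3.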

Assay [4] concerns Human immunodeficiency virus 1. The experiment in a line: Fold resistance, ratio of EC50 for HIV1 bearing protease gene with A17 mutation to EC50 for wild-type HIV1 pNL4-3. It is filed as functional. In a few lines:
as §1

`COC(=O)N[C@H](C(=O)N[C@H](Cc1ccc(-c2ccccn2)cc1)C[C@H](O)[C@H](Cc1ccccc1)NC(=O)[C@@H](N1CCN(Cc2cccc(C)n2)C1=O)C(C)(C)C)C(C)(C)C`: the 50% effective concentration (EC50) in assay [1] worked out at 27 nM; in assay [2] it was 5 nM; in assay [3] it was 21 nM. In addition, the “Ratio EC50” value in assay [4] is 4.

As to `COC(=O)N[C@H](C(=O)N[C@@H](Cc1ccc(-c2ccccn2)cc1)[C@@H](O)C[C@H](Cc1ccccc1)NC(=O)[C@@H](N1CCN(Cc2csc(C(C)C)n2)C1=O)C(C)(C)C)C(C)(C)C`, the figures for the half-maximal effective concentration (EC50) in assay [1] and in assay [2] were 13 nM and 1 nM, respectively. In assay [4], the “Ratio EC50” value is given as 1.

For `COC(=O)N[C@H](C(=O)N[C@@H](Cc1ccc(-c2ccccn2)cc1)[C@@H](O)C[C@H](Cc1ccccc1)NC(=O)[C@@H](N1CCN(Cc2ccccc2)C1=O)C(C)(C)C)C(C)(C)C`, the concentration giving a half-maximal response (EC50) was found to be 10 nM in assay [1], 1 nM in assay [2] and 4 nM in assay [3]. For the same molecule, the “Ratio EC50” value in assay [4] is 4.

With `COC(=O)N[C@H](C(=O)N[C@@H](Cc1ccc(-c2ccccn2)cc1)C[C@H](O)[C@H](Cc1ccccc1)NC(=O)[C@@H](N1CCN(Cc2ccc(N)cc2)C1=O)C(C)(C)C)C(C)(C)C`, the EC50 in assay [1] was found to be 63 nM; in assay [2] it was 10 nM; in assay [3] it was 30 nM. In assay [4], the “Ratio EC50” value is reported as 3.

As to `COC(=O)N[C@H](C(=O)N[C@@H](Cc1ccc(-c2ccccn2)cc1)[C@@H](O)C[C@H](Cc1ccccc1)NC(=O)[C@@H](N1CCN(Cc2cccc(C)n2)C1=O)C(C)(C)C)C(C)(C)C`, the concentration for a half-maximal effect (EC50) was 30 nM in assay [1] and 5 nM in assay [2]. In addition, in assay [4], the “Ratio EC50” value was 1.

In the case of `COC(=O)N[C@H](C(=O)N[C@H](Cc1ccc(-c2ccccn2)cc1)C[C@H](O)[C@H](Cc1ccccc1)NC(=O)[C@@H](N1CCN(Cc2csc(-c3cccnc3)n2)C1=O)C(C)(C)C)C(C)(C)C`, the EC50 was found to be 15 nM in assay [1], 2 nM in assay [2] and 7 nM in assay [3]. Moreover, in assay [4], the “Ratio EC50” value stood at 4.

Take `COC(=O)N[C@H](C(=O)N[C@@H](Cc1ccc(-c2ccccn2)cc1)C[C@H](O)[C@H](Cc1ccccc1)NC(=O)[C@@H](N1CCN(Cc2csc(C)n2)C1=O)C(C)(C)C)C(C)(C)C`: the EC50 was determined as 94 nM in assay [1] and 10 nM in assay [2]. Besides, the “Ratio EC50” value in assay [4] is 1.

For the molecule `COC(=O)N[C@H](C(=O)N[C@@H](Cc1ccc(-c2ccccn2)cc1)C[C@H](O)[C@H](Cc1ccccc1)NC(=O)[C@@H](N1CCN(Cc2ccccc2F)C1=O)C(C)(C)C)C(C)(C)C`, the concentration giving a half-maximal response (EC50) was 36 nM in assay [1], 11 nM in assay [2] and 88 nM in assay [3].

Regarding `COC(=O)N[C@H](C(=O)N[C@@H](Cc1ccc(-c2ccccn2)cc1)C[C@H](O)[C@H](Cc1ccccc1)NC(=O)[C@@H](N1CCN(Cc2cccc(F)c2)C1=O)C(C)(C)C)C(C)(C)C`, the values for the 50% effective concentration (EC50) in assay [1], in assay [2] and in assay [3] were 28 nM, 4 nM and 38 nM, respectively. Further, the “Ratio EC50” value in assay [4] is 9.

On to `COC(=O)N[C@H](C(=O)N[C@@H](Cc1ccc(-c2ccccn2)cc1)C[C@H](O)[C@H](Cc1ccccc1)NC(=O)[C@@H](N1CCN(Cc2ccc(F)cc2)C1=O)C(C)(C)C)C(C)(C)C`, for which the EC50 in assay [1] was 33 nM; in assay [2], 6 nM; in assay [3] it was 42 nM. In addition, the “Ratio EC50” value in assay [4] is 7.

As to `COC(=O)N[C@H](C(=O)N[C@@H](Cc1ccc(-c2ccccn2)cc1)[C@@H](O)C[C@H](Cc1ccccc1)NC(=O)[C@@H](N1CCN(Cc2nc3ccccc3n2C)C1=O)C(C)(C)C)C(C)(C)C`, the values for the concentration giving a half-maximal response (EC50) in assay [1], in assay [2] and in assay [3] were 82 nM, 7 nM and 3 nM, respectively. For the same molecule, the “Ratio EC50” value in assay [4] is on record as below 1.

As for `COC(=O)N[C@H](C(=O)N[C@@H](Cc1ccc(-c2ccccn2)cc1)C[C@H](O)[C@H](Cc1ccccc1)NC(=O)[C@@H](N1CCN(Cc2ccccc2C)C1=O)C(C)(C)C)C(C)(C)C`, the EC50 is 30 nM in assay [1], 10 nM in assay [2] and 72 nM in assay [3]. Moreover, the “Ratio EC50” value in assay [4] was determined as 7.
